Assay results collected from several papers.
Lines come from different studies, so protocols differ.

CC[C@H](C)[C@H](NC(=O)[C@H](CO)NC(=O)[C@H](CCCNC(=N)N)NC(C)=O)C(=O)N[C@H]1CSSC[C@@H](C(=O)N[C@H](C(N)=O)[C@@H](C)O)NC(=O)[C@H](CCCNC(=N)N)NC(=O)[C@H](Cc2c[nH]cn2)NC(=O)[C@H](Cc2cccc3ccccc23)NC(=O)CNC(=O)[C@H](Cc2c[nH]c3ccccc23)NC(=O)[C@H](CC(=O)O)NC(=O)[C@H](CCC(N)=O)NC(=O)[C@H](Cc2cccc3ccccc23)NC(=O)[C@H](C(C)C)NC1=O — solubility (PBS; pH 7.4): 200 µg/mL
O=c1[nH]c2ccccc2n1CCCN1CCC(n2c(=O)[nH]c3cc(Cl)ccc32)CC1 — solubility (FaSSIF; 24 h; pH 7.4; 37 °C): 135 µg/mL
CCCCCCC#Cc1cncc(-c2nnc(SCc3cc([N+](=O)[O-])cc([N+](=O)[O-])c3)n2C)c1 — solubility (PBS): < 1.6 µM
CC[C@H](C)[C@H](NC(C)=O)C(=O)N[C@H]1CSSC[C@@H](C(=O)N[C@H](C(N)=O)[C@@H](C)O)NC(=O)[C@H](CCCNC(=N)N)NC(=O)[C@H](Cc2cnc[nH]2)NC(=O)[C@H](Cc2cccc3ccccc23)NC(=O)CNC(=O)[C@H](Cc2c[nH]c3ccccc23)NC(=O)[C@H](CC(=O)O)NC(=O)[C@H](CCC(N)=O)NC(=O)[C@H](Cc2cn(C)c3ccccc23)NC(=O)[C@H](C(C)C)NC1=O — solubility (PBS; pH 7.4): 110 µg/mL
Clc1ccc(CSc2nnc(-c3ccccn3)n2Cc2ccco2)cc1Cl — solubility (aqueous buffer; pH 5): < 0.1 µg/mL
COc1ccc(NC(=O)N2CCCCN3[C@H](CN(C)C)[C@H](c4ccc(C#Cc5ccccc5)cc4)[C@@H]3C2)cc1 — solubility (aqueous buffer; pH 1): 155 µM
CC(/C=C/[C@@H]1C[C@]2(CO2)CC(C)(C)O1)=C\C[C@H]1OC[C@@H](NC(=O)/C=C\[C@H](C)OC(=O)C(C)(C)C)CO1 — solubility (HPLC; PBS): > 10 µM
O=C1C=C(N(Cc2ccc(Cl)nc2)CC(F)F)CO1 — solubility (methanol; 20 °C): > 250000 µg/mL
CC[C@H](C)[C@H](NC(C)=O)C(=O)N[C@H]1CSSC[C@@H](C(=O)N[C@H](C(N)=O)[C@@H](C)O)NC(=O)[C@H](CCCNC(=N)N)NC(=O)[C@H](Cc2cnc[nH]2)NC(=O)[C@H](Cc2cccc3ccccc23)NC(=O)CNC(=O)[C@H](Cc2c[nH]c3ccccc23)NC(=O)[C@H](CC(=O)O)NC(=O)[C@H](CCC(N)=O)NC(=O)[C@H](Cc2c[nH]c3ccccc23)NC(=O)[C@H](C(C)C)NC1=O — solubility (PBS; pH 7.4): 150 µg/mL
CCCSc1ccc2nc(NC(=O)OC)[nH]c2c1 — solubility (water; 24 h): < 1 µg/mL
COc1cc([C@@H]2c3cc4c(cc3[C@H](O)[C@H]3COC(=O)[C@H]23)OCO4)cc(OC)c1OC — solubility (water): 2200 µg/mL
CC[C@H](C)[C@H](NC(=O)[C@H](CO)NC(=O)[C@H](CCCNC(=N)N)NC(C)=O)C(=O)N[C@H]1CSSC[C@@H](C(=O)N[C@H](C(N)=O)[C@@H](C)O)NC(=O)[C@H](CCCNC(=N)N)NC(=O)[C@H](Cc2cnc[nH]2)NC(=O)[C@H](C)NC(=O)CNC(=O)[C@H](Cc2c[nH]c3ccccc23)NC(=O)[C@H](CC(=O)O)NC(=O)[C@H](CCC(N)=O)NC(=O)[C@H](Cc2ccc(O)cc2)NC(=O)[C@H](C(C)C)NC1=O — solubility (PBS; pH 7.4): 2840 µg/mL
CCc1cc(OC)cc2c(/C=N/NC(=N)NCCc3ccc(C#N)cc3)c[nH]c12 — solubility (PBS; 2 h; pH 7.4): 55.5 µM
